According to ChEMBL document CHEMBL2311390, “Synthesis and preliminary evaluation of pharmacological properties of some piperazine derivatives of xanthone” (Bioorg Med Chem, 2013):

Experiments:
Rattus norvegicus [1] = assay: Hypotensive activity in normotensive Wistar rat assessed as reduction of systolic blood pressure at 1.25 mg/kg, iv after 30 mins; type: functional, Artery
Summary of the method: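 Male normotensive Wistar rats (170–350 g) anaesthetised with thiopental 75 mg/kg ip; right carotid artery cannulated with heparinised saline-filled polyethylene tubing for pressure recording. After a 5 min stabilisation, compound given into the caudal vein at 1 mL/kg. Systolic pressure is recorded at 0, 5, 10, 20, 30 and 60 min, and the data are reported as mean ± SEM of five to six animals, with one-way ANOVA.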

Rattus norvegicus [2] = assay: Cardiotoxicity in Wistar rat assessed as QRS interval at 10 mg/kg, iv after 10 mins by ECG analysis; type: toxicity, organism-based; set-up: dose 10 mg/kg, route intravenous; details: in vivo
Rattus norvegicus [3] = assay: Hypotensive activity in normotensive Wistar rat assessed as reduction of systolic blood pressure at 2.5 mg/kg, iv after 20 mins; type: functional, Artery
Summary of the method: (§1)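 Male normotensive Wistar rats (170–350 g) were anaesthetised with thiopental 75 mg/kg ip. The right carotid artery was cannulated with heparin-saline tubing for pressure recording. After a 5 min stabilisation, compound was injected into a caudal vein at 1 mL/kg. Systolic and diastolic pressure were followed up to 60 min. Data are means ± SEM of 5–6 animals, compared by one-way ANOVA.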

Rattus norvegicus [4] = assay: Hypotensive activity in normotensive Wistar rat assessed as reduction of diastolic blood pressure at 2.5 mg/kg, iv after 10 mins; type: functional, Artery; summary of the method: as §1
Rattus norvegicus [5] = assay: Hypotensive activity in normotensive Wistar rat assessed as reduction of diastolic blood pressure at 2.5 mg/kg, iv after 5 mins; type: functional, Artery; summary of the method: as §1
Rattus norvegicus [6] = assay: Hypotensive activity in normotensive Wistar rat assessed as reduction of systolic blood pressure at 2.5 mg/kg, iv after 60 mins; type: functional, Artery; summary of the method: as §1
Rattus norvegicus [7] = assay: Hypotensive activity in normotensive Wistar rat assessed as reduction of diastolic blood pressure at 2.5 mg/kg, iv after 20 mins; type: functional, Artery; summary of the method: as §1
Rattus norvegicus [8] = assay: Hypotensive activity in normotensive Wistar rat assessed as reduction of systolic blood pressure at 2.5 mg/kg, iv after 5 mins; type: functional, Artery; summary of the method: as §1
Rattus norvegicus [9] = assay: Cardiotoxicity in Wistar rat assessed as PQ interval at 5 mg/kg, iv after 10 mins by ECG analysis; type: toxicity, organism-based; set-up: dose 5 mg/kg, route intravenous; details: in vivo
Rattus norvegicus [10] = assay: Hypotensive activity in normotensive Wistar rat assessed as reduction of systolic blood pressure at 2.5 mg/kg, iv after 10 mins; type: functional, Artery; summary of the method: as §1
Rattus norvegicus [11] = assay: Hypotensive activity in normotensive Wistar rat assessed as reduction of diastolic blood pressure at 2.5 mg/kg, iv after 30 mins; type: functional, Artery; summary of the method: as §1
[12] = Displacement of [3H]CGP-12177 from beta1-adrenergic receptor in rat cerebral cortex by liquid scintillation counting; type: tissue-based
Summary of the method: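 Rat cerebral cortex was homogenised in ice-cold 50 mM Tris-HCl pH 7.6 and spun at 20,000 g for 20 min at 0–4 °C, then washed once. Radioligands: [3H]prazosin 0.2 nM for α1, [3H]clonidine 2 nM for α2, [3H]CGP-12177 0.2 nM for β1. Test compounds were run at 7–8 concentrations from 10^-11 to 10^-4 M. Nonspecific binding was defined with phentolamine (α1), clonidine (α2) or propranolol (β1). Counting was by liquid scintillation, in duplicate. Ki was derived by Cheng–Prusoff from 2–3 experiments.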

Rattus norvegicus [13] = assay: Hypotensive activity in normotensive Wistar rat assessed as reduction of systolic blood pressure at 2.5 mg/kg, iv after 30 mins; type: functional, Artery; summary of the method: as §1
Rattus norvegicus [14] = assay: Hypotensive activity in normotensive Wistar rat assessed as reduction of diastolic blood pressure at 2.5 mg/kg, iv after 60 mins; type: functional, Artery; summary of the method: as §1

| Compound | Activity (Rattus norvegicus [1]) [mmHg] | Activity (Rattus norvegicus [2]) [ms] | Activity (Rattus norvegicus [3]) [mmHg] | Activity (Rattus norvegicus [4]) [mmHg] | Activity (Rattus norvegicus [5]) [mmHg] | Activity (Rattus norvegicus [6]) [mmHg] | Activity (Rattus norvegicus [7]) [mmHg] | Activity (Rattus norvegicus [8]) [mmHg] | Activity (Rattus norvegicus [9]) [ms] | Activity (Rattus norvegicus [10]) [mmHg] | Activity (Rattus norvegicus [11]) [mmHg] | Ki [12] [µM] | Activity (Rattus norvegicus [13]) [mmHg] | Activity (Rattus norvegicus [14]) [mmHg] |
| --- | --- | --- | --- | --- | --- | --- | --- | --- | --- | --- | --- | --- | --- | --- |
| Cl.Cl.Cl.O=c1c2ccc(Cl)cc2oc2c(OCC(O)CN3CCN(CCOc4ccccc4)CC3)cccc12 (racemic) | 113.2 | 20.32 |  |  |  |  |  |  |  |  |  |  |  |  |
| Cl.Cl.Cl.O=c1c2ccc(Cl)cc2oc2c(OCC(O)CN3CCN(C/C=C/c4ccccc4)CC3)cccc12 (racemic) |  |  | 130.8 | 110.6 | 103.2 | 126.8 | 110.4 | 125 | 46 | 133 | 110.8 | 43 | 129.8 | 108.6 |
| Cl.Cl.Cl.O=c1c2ccc(Cl)cc2oc2c(OCC(O)CN3CCN(Cc4ccccc4)CC3)cccc12 (racemic) |  | 19.6 | 152.5 | 132.2 | 128.7 | 151.2 | 134.5 | 147.2 |  | 149.5 | 134.2 |  | 152.2 | 134.2 |
| Cl.Cl.O=c1c2ccccc2oc2c(OCC(O)CN3CCN(C/C=C/c4ccccc4)CC3)cccc12 (racemic) |  |  | 139.8 | 117.2 | 118.4 | 125.6 | 114 | 144.2 | 41.7 | 144.2 | 110.8 | 5.2 | 132.6 | 105 |
